PAX8 reporter: inhibitors of PAX8-driven TPO luciferase reporter, primary screen, RMG-I cells, single concentration | SteadyGlo, 24 h | inhibition, % at 12.6 µM | actives 1.2% (n = 360,000);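 active means mean replicate inhibition at least 60% with every replicate also reaching 60%; inconclusive means only one of the two criteria is met; inactive means mean below 60% and not all replicates reaching 60%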;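 further: luciferase light reporting Pax8 driven TPO promoter activity; plate controls were median of neutral control wells for no effect and mitoxantrone controls for full effect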
N-glyco inh: increase of ERlucT glycosylation luciferase signal, primary screen, N-linked glycosylation inhibitor project, D54 ERlucT cells, luminescence, set 2; reporter increase, % at 12.5 µM; D54 ERlucT glycosylation luciferase reporter, 24 h; percent of 100 nM tunicamycin response; actives 0.23% (n = 360,000);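 active means mean luciferase reporter signal, scaled so untreated is 0 and the glycosylation-blocking control 100, at or above a set limit in every replicate; inconclusive means mean reaches the limit but not every replicate does; inactive means mean below the limit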;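 further: luciferase carries N-glycosylation sites so blocking glycosylation raises the light; 0% = median of neutral control wells and 100% = median of 100 nM tunicamycin wells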
HIV Env fusion: inhibitors of HIV-1 Env-driven cell-cell fusion, primary screen, HeLa-JRFL effector, CEM21 target cells, luciferase; inhibition, % at 12.3 µM; actives 1.1% (n = 360,000); AID 651610, 2012;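 active means mean replicate inhibition score of at least 50 and every replicate individually at or above 50; inconclusive means only one of the two criteria met; inactive means mean below 50 and not all replicates reaching 50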;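 further: 0% = plate neutral controls and 100% = maraviroc near 300 nM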
Rtt109 HAT inh: inhibitors of C. albicans Rtt109/Vps75 HAT, primary screen, biochemical, ThioGlo CoA-SH fluorescence, plate reader; Histone acetyltransferase RTT109 (Candida albicans (strain SC5314 / ATCC MYA-2876)), …; purified Rtt109/Vps75, 4 h; inhibition, % at 34.9 µM; actives 0.16% (n = 330,000); AID 540336, 2011;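 active means inhibition of at least 50% in every replicate; inconclusive means best replicate reaches 50% inhibition but some replicates fall short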
Target sequence (Q5AAJ8 whole entry, looked up): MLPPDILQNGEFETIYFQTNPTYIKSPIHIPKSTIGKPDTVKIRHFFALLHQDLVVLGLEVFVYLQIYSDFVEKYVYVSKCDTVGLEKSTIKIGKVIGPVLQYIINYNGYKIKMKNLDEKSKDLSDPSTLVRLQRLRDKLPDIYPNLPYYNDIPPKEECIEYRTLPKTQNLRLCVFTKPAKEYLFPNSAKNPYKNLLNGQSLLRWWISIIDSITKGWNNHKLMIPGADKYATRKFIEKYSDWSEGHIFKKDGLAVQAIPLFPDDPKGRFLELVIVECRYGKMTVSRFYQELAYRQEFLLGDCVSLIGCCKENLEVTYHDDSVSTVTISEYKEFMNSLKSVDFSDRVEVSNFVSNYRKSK
Arrestin-AP2 inh: inhibitors of beta-arrestin/AP2 binding, primary screen, biochemical, GPCR trafficking, flow cytometry; FITC-arrestin peptide / GST-AP2 beads; AP2 beta2 appendage carries R879A mutation; inhibition, % at 10 µM; actives 0.31% (n = 340,000); AID 504490, 2011;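 active means inhibition above a set limit, near 3 SD of compounds lacking own fluorescence, cut at about 54% in these data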;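 further: plate controls were DMSO wells for no effect and 5 µM unlabelled arrestin peptide for full effect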
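test system = AP2 appendage R879A on GSH beads | buffer or medium = PBS plus Tween 20 (0.05%) and BSA (0.1%) | incubation = 12 min plus 1 h, RT | detection = bead flow cytometry, FITC channel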
PfHsp90 set2: growth inhibition of PfHsp90-expressing yeast, primary screen, antimalarial PfHsp90 inhibitor project, S. cerevisiae, BacTiter-Glo luminescence, single point, set 2. inhibition, % at 9.4 µM. actives 0.32% (n = 310,000). BacTiter-Glo ATP, 48 h; yeast lacking PDR1 and PDR3 efflux regulators;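 active means every replicate shows inhibition above about 80%, whatever the replicate mean, limit read from the data; inconclusive means mean inhibition reaches the set limit but some replicate falls short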;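 further: 0% = DMSO neutral controls and 100% = 20 µM radicicol positive controls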
An asterisk follows results filed as active; ? = inconclusive; . = no result given; ! = not active in a repeat; [ ] = remark or other dose. In the library only some 2.3% were active in any assay of this set; here they are far more common.

SMILES	PAX8 reporter	N-glyco inh	HIV Env fusion	Rtt109 HAT inh	Arrestin-AP2 inh	PfHsp90 set2
COc1ccc(-c2c(S(=O)(=O)c3ccccc3)cnn2-c2ccccc2)cc1	.	-1.7	62.9*	4.3	2.0	.
NC(CCc1ccccc1)c1csc(Nc2ccccn2)n1 (stereo not drawn)	-2.7	-2.0	84.8*	.	.	.
c1ccc(CNc2ncnc3c2cnn3-c2ccccc2)cc1	.	25.7*	-10.1	31.6	-3.0	1.5
CCCNC(=O)[C@@H]1[C@@H](CO)[C@@H]2Cn3c(ccc(C4=CCCC4)c3=O)[C@H]1N2C(C)=O	2.9	.	.	.	.	.
COc1ccc2c(c1)[C@H]1[C@H](CO2)[C@H](c2ccccc2)[C@]2(C)C(=O)Nc3ccc(Cl)cc3C(=O)N12	20.8	40.0*	48.7	1.9	5.0	136.6*
C=C1C(=O)[C@]23C[C@H]1CCC2[C@@]1(C)C(C[C@@H]3O)[C@](C)(C(=O)O)C[C@H](O)[C@@H]1O (stereo partly drawn)	14.3	3.8	5.5	.	.	.
OCC1OC(n2cnc3c(NCCc4ccccc4)ncnc32)C(O)C1O (stereo not drawn)	-21.7	3.8	6.1	-4.3	-0.3	-3.9
CC1CCN(Cc2c(C(=O)N/N=C/c3cc(Br)ccc3O)nnn2-c2nonc2N)CC1	?	-6.2	60.5*	-3.3	14.4	-8.2
C[C@@H]1CCCCO[C@@H](CN(C)Cc2ccc(C(F)(F)F)cc2)[C@@H](C)CN([C@H](C)CO)C(=O)c2cc(NC(=O)Nc3ccc(C(F)(F)F)cc3)ccc2O1	2.6	.	-15.6[16.7 µM]	.	.	.
CCCC(=O)N(c1ccc2oc(=O)sc2c1)S(=O)(=O)c1cccs1	.	4.6	.	124.1*	1.3	3.7
C[C@@H]1CCCCO[C@H](CN(C)Cc2ccc3c(c2)OCO3)[C@H](C)CN([C@@H](C)CO)C(=O)c2cc(NS(=O)(=O)c3ccc(Cl)cc3)ccc2O1	53.1	.	-37.6[16.7 µM]	.	.	.
CC(C)CCN1CCC(CN2C(=S)NC[C@@H]2Cc2ccccc2)CC1	-18.3	-1.7	.	-14.5	34.1	9.4
CN(C)c1ccc2nc3ccc(=[N+](C)C)cc-3sc2c1	-71.4	-16.5	85.5*	17.2	23.1	31.5
CCC(C)Sc1cc(-c2nc3ccccn3c2NC2CCCCC2)ccc1OC (stereo not drawn)	34.4	-4.9	59.1*!	-5.4	8.0	14.4
CCn1ncc(C2=NOC(C(=O)NCc3ccc(Cl)cc3)C2)c1C (stereo not drawn)	.	36.2*	-97.2	1.7	14.8	4.8
O=C(C[C@H]1C[C@@H]2c3cc(NC(=O)C4CCOCC4)ccc3O[C@@H]2[C@H](CO)O1)NCc1cc(F)ccc1F	-12.4	.	-18.4[16.7 µM]	.	.	.
C[C@@H]1CN([C@H](C)CO)C(=O)Cc2cc(NS(=O)(=O)c3cn(C)cn3)ccc2O[C@H]1CN(C)C(=O)Nc1ccccc1	2.8	.	11.7[16.7 µM]	.	.	.
COc1ccc(COCC23N=C4SCc5ccccc5CN4[C@H](c4ccccc4O2)[C@H]3COC(=O)c2ccccc2)cc1	6.9	.	69.3*[16.7 µM]	.	.	.
COc1ccc(CN(C)C[C@@H]2Oc3c(NS(=O)(=O)c4ccc(C)cc4)cccc3C(=O)N([C@@H](C)CO)C[C@@H]2C)cc1	2.8	.	.	.	.	.
C[C@@H]1CCCCO[C@H](CN(C)C(=O)Nc2ccccc2)[C@@H](C)CN([C@H](C)CO)C(=O)c2cc(NC(=O)NC3CCCCC3)ccc2O1	-9.1	.	-17.6[16.7 µM]	.	.	.
O=C(NCc1ccc(F)cc1)[C@@H]1[C@@H](CO)[C@@H]2Cn3c(ccc(-c4cccnc4)c3=O)[C@H]1N2	-7.5	.	.	.	.	.
Cc1ccccc1N=CC=C1OC(C)(C)C(C)(C)O1	79.1*	5.8	.	-7.8	32.4	5.8
Cc1cccc(OCc2n(CC(=O)OC3CC(C)CCC3C(C)C)c3ccccc3[n+]2C)c1 (stereo not drawn)	.	-7.1	.	.	0.2	-28.5
CC(=O)Nc1cc(-c2cccc(C(=O)NCCN(C)C)c2)cn2c(-c3ccccc3)cnc12	7.8	-3.1	-4.3	.	.	.
C[C@H](O)C#Cc1ccc2c(c1)O[C@@H](CN(C)Cc1ccc(-c3ccccc3)cc1)[C@@H](C)CN([C@@H](C)CO)S2(=O)=O	89.4*	.	.	.	.	.
SMILES	PAX8 reporter	N-glyco inh	HIV Env fusion	Rtt109 HAT inh	Arrestin-AP2 inh	PfHsp90 set2
c1ccc(Cn2nnnc2C(c2ccccn2)N2CCN(c3ccccc3)CC2)cc1 (stereo not drawn)	.	-0.9	.	6.1	-7.9	5.5
CCOC(=O)N=Nc1c(O)n(CC(=O)OC)c2ccccc12	-28.5	0.9	10.2	7.2	7.3	9.4
O=C(c1ccc(F)cc1)C1CCN(CCn2c(=O)[nH]c3ccccc3c2=O)CC1	-4.7	-1.5	60.6*!	7.8	2.5	-9.4
CCOC(=O)C1CCCc2c1[nH]c1ccc(Cl)cc21 (stereo not drawn)	8.1	0.0	9.2	-0.7	8.5	13.9
CCOc1ccc(C(=O)Nn2cnnc2)cc1OCC	14.2	0.9	-40.3	-0.8	-3.8	13.4
COc1cc2c(cc1NC(=S)Nc1cccc(C)c1)oc1ccccc12	.	1.4	-9.3	3.7	-10.1	-20.4
COc1ccc(S(=O)(=O)N[C@@H]2C=C[C@@H](CC(=O)N3CCC(Cc4ccccc4)CC3)O[C@H]2CO)cc1	-1.4	.	0.9[16.7 µM]	.	.	.
Cc1cc(C(C)(C)C)cc(C)c1Cn1c2[n+](c3ccc(C(F)(F)F)cc31)CCCCC2	90.5*	12.7	25.0	?	-56.0	.
CCOC(=O)N1CCN(C(=O)CCN2C(=O)/C(=C\c3cccc(OC)c3)SC2=S)CC1	0.5	2.1	5.0	0.9	-1.9	-10.4
C[C@@H]1CCCCO[C@@H](CN(C)S(C)(=O)=O)[C@H](C)CN([C@H](C)CO)C(=O)c2cc(NS(=O)(=O)c3cn(C)cn3)ccc2O1	.	.	8.8[16.7 µM]	.	.	.
CC(=O)c1cccc(-c2csc3ncnc(Sc4nnnn4C)c23)c1	113.7*	-13.4	-184.6	.	.	.
COc1ccc(S(=O)(=O)N(C)C[C@@H]2OCCCC[C@@H](C)Oc3ccc(NC(=O)NC4CCCCC4)cc3C(=O)N([C@H](C)CO)C[C@@H]2C)cc1	-10.2	.	12.7[16.7 µM]	.	.	.
C[C@@H]1CN([C@H](C)CO)C(=O)Cc2cc(NC(=O)NC3CCCCC3)ccc2O[C@H]1CN(C)Cc1ccc(Oc2ccccc2)cc1	1.7	.	12.0[16.7 µM]	.	.	.
